“And” between values parts separate entries of the source, which are not always exact repeats. Equal entries are not always repeated.
Tested on: Fibroblast
Assay: Multiplex assay against human fibroblast
Type: toxicity, cell-based
Procedure, shortened: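 Live cells carried four stains from seeding: Hoechst33342, BioTracker Green Microtubule Cytoskeleton Dye, MitoTracker Red and Annexin V Alexa Fluor 680. They were imaged on a CQ1 microscope at 37°C and 5% CO2 after compound addition. Using CellPathfinder machine-learning gating, cells were split into Hoechst high-intensity objects or normal cells, normal cells into healthy, pyknosed or fragmented nuclei, and pyknosed cells into mitotic or apoptotic; tubulin, mitochondrial-mass and membrane-permeability phenotypes are per cents of healthy-nucleus cells.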

[1] = 12 h, 1 µM, compound concentration 1 uM
[2] = 12 h, 10 µM, compound concentration 10 uM
[3] = 24 h, 1 µM, compound concentration 1 uM
[4] = 24 h, 10 µM, compound concentration 10 uM
[5] = 48 h, 1 µM, compound concentration 1 uM
[6] = 48 h, 10 µM, compound concentration 10 uM

## C[C@H](C[C@H](N)C(=O)O)C(=O)O [2S,4R-4-METHYLGLUTAMATE]
[1]
  Population Apoptotic (%): 17.14% and 40%
  Population Fragmented Nuclei (%): 10.46% and 7.78%
  Population Healthy Nuclei (%): 66.67% and 77.25%
  Population Hoechst High Intensity Objects (%): 0%
  Population Membrane Permeable-Phenotype (%): 1.96% and 3.1%
  Population Mitochondria Different-Phenotype (%): 8.82% and 6.98%
  Population Mitotic Cells (%): 82.86% and 60%
  Population Normal (%): 100%
  Population Pyknosed Nuclei (%): 22.88% and 14.97%
  Population Tubulin-Different-Phenotype (%): 9.8% and 13.95%
  Total Cell Count: 153 and 167
[2]
  Population Apoptotic (%): 12.5% and 8.57%
  Population Fragmented Nuclei (%): 12.57% and 5.6%
  Population Healthy Nuclei (%): 64.57% and 79.31%
  Population Hoechst High Intensity Objects (%): 0%
  Population Mitochondria Different-Phenotype (%): 11.5% and 11.96%
  Population Mitotic Cells (%): 87.5% and 91.43%
  Population Normal (%): 100%
  Population Pyknosed Nuclei (%): 22.86% and 15.09%
  Population Tubulin-Different-Phenotype (%): 17.7% and 19.02%
  Total Cell Count: 175 and 232
[3]
  Population Fragmented Nuclei (%): 9.47% and 7.6%
  Population Healthy Nuclei (%): 73.16% and 83.04%
  Population Hoechst High Intensity Objects (%): 0%
  Population Membrane Permeable-Phenotype (%): 3.6% and 1.41%
  Population Mitochondria Different-Phenotype (%): 2.16% and 9.86%
  Population Mitotic Cells (%): 90.91% and 68.75%
  Population Normal (%): 100%
  Population Pyknosed Nuclei (%): 17.37% and 9.36%
  Population Tubulin-Different-Phenotype (%): 12.95% and 10.56%
  Total Cell Count: 190 and 171
[4]
  Population Apoptotic (%): 19.35% and 15.79%
  Population Fragmented Nuclei (%): 10.38% and 3.95%
  Population Healthy Nuclei (%): 72.68% and 87.72%
  Population Hoechst High Intensity Objects (%): 0%
  Population Membrane Permeable-Phenotype (%): 6.02% and 0%
  Population Mitochondria Different-Phenotype (%): 6.02% and 4.5%
  Population Mitotic Cells (%): 80.65% and 84.21%
  Population Normal (%): 100%
  Population Pyknosed Nuclei (%): 16.94% and 8.33%
  Population Tubulin-Different-Phenotype (%): 18.05% and 14.5%
  Total Cell Count: 183 and 228
[5]
  Population Apoptotic (%): 16.67% and 37.5%
  Population Fragmented Nuclei (%): 6.91% and 10.23%
  Population Healthy Nuclei (%): 84.79% and 85.23%
  Population Hoechst High Intensity Objects (%): 0%
  Population Membrane Permeable-Phenotype (%): 1.63% and 1.33%
  Population Mitotic Cells (%): 83.33% and 62.5%
  Population Normal (%): 100%
  Population Pyknosed Nuclei (%): 8.29% and 4.55%
  Population Tubulin-Different-Phenotype (%): 10.33% and 18%
  Total Cell Count: 217 and 176
[6]
  Population Apoptotic (%): 28.57% and 21.43%
  Population Fragmented Nuclei (%): 9.04% and 3.43%
  Population Healthy Nuclei (%): 83.51% and 90.56%
  Population Hoechst High Intensity Objects (%): 0%
  Population Membrane Permeable-Phenotype (%): 0% and 2.37%
  Population Mitotic Cells (%): 71.43% and 78.57%
  Population Normal (%): 100%
  Population Pyknosed Nuclei (%): 7.45% and 6.01%
  Population Tubulin-Different-Phenotype (%): 10.83% and 15.64%
  Total Cell Count: 188 and 233

## CN1CCN(c2ccc(Nc3c4ccccc4nc4ccccc34)cc2)CC1.Cl.Cl.O
[1]
  Population Apoptotic (%): 47% and 44%
  Population Fragmented Nuclei (%): 15% and 28%
  Population Healthy Nuclei (%): 69% and 56%
  Population Hoechst High Intensity Objects (%): 1%
  Population Membrane Permeable-Phenotype (%): 0% and 5%
  Population Mitochondria Different-Phenotype (%): 3% and 5%
  Population Mitotic Cells (%): 52% and 56%
  Population Normal (%): 98%
  Population Pyknosed Nuclei (%): 14% and 15%
  Population Tubulin-Different-Phenotype (%): 23% and 34%
  Total Cell Count: 135 and 160
[2]
  Population Apoptotic (%): 91% and 66%
  Population Fragmented Nuclei (%): 42% and 65%
  Population Healthy Nuclei (%): 49% and 29%
  Population Hoechst High Intensity Objects (%): 8% and 16%
  Population Membrane Permeable-Phenotype (%): 0% and 4%
  Population Normal (%): 91% and 83%
  Population Pyknosed Nuclei (%): 8% and 4%
  Population Tubulin-Different-Phenotype (%): 90% and 79%
  Total Cell Count: 158 and 177
[3]
  Population Apoptotic (%): 70% and 60%
  Population Fragmented Nuclei (%): 21% and 29%
  Population Healthy Nuclei (%): 65% and 57%
  Population Hoechst High Intensity Objects (%): 0%
  Population Membrane Permeable-Phenotype (%): 0% and 3%
  Population Mitochondria Different-Phenotype (%): 2% and 7%
  Population Mitotic Cells (%): 29% and 40%
  Population Normal (%): 99% and 100%
  Population Pyknosed Nuclei (%): 12%
  Total Cell Count: 139 and 155
[4]
  Population Apoptotic (%): 77% and 60%
  Population Fragmented Nuclei (%): 47% and 69%
  Population Healthy Nuclei (%): 39% and 27%
  Population Hoechst High Intensity Objects (%): 16% and 21%
  Population Membrane Permeable-Phenotype (%): 1% and 6%
  Population Mitochondria Different-Phenotype (%): 66% and 34%
  Population Mitotic Cells (%): 22% and 40%
  Population Normal (%): 83% and 78%
  Population Pyknosed Nuclei (%): 12% and 3%
  Population Tubulin-Different-Phenotype (%): 94% and 84%
  Total Cell Count: 206 and 205
[5]
  Population Apoptotic (%): 66% and 55%
  Population Fragmented Nuclei (%): 23% and 25%
  Population Healthy Nuclei (%): 70% and 68%
  Population Hoechst High Intensity Objects (%): 1%
  Population Membrane Permeable-Phenotype (%): 0% and 1%
  Population Mitochondria Different-Phenotype (%): 4%
  Population Mitotic Cells (%): 33% and 44%
  Population Normal (%): 98%
  Population Pyknosed Nuclei (%): 6% and 5%
  Population Tubulin-Different-Phenotype (%): 26%
  Total Cell Count: 144 and 157
[6]
  Population Fragmented Nuclei (%): 71% and 88%
  Population Healthy Nuclei (%): 15% and 11%
  Population Hoechst High Intensity Objects (%): 45% and 38%
  Population Membrane Permeable-Phenotype (%): 15% and 25%
  Population Mitochondria Different-Phenotype (%): 30% and 12%
  Population Normal (%): 54% and 61%
  Population Pyknosed Nuclei (%): 12% and 0%
  Population Tubulin-Different-Phenotype (%): 25% and 56%
  Total Cell Count: 235 and 236

## Cl.O=S(=O)(c1cccc2c(I)cccc12)N1CCCNCC1
[1]
  Population Apoptotic (%): 20.93% and 13.51%
  Population Fragmented Nuclei (%): 13.23% and 4.19%
  Population Healthy Nuclei (%): 64.02% and 76.44%
  Population Hoechst High Intensity Objects (%): 0%
  Population Membrane Permeable-Phenotype (%): 4.96% and 4.79%
  Population Mitochondria Different-Phenotype (%): 9.92% and 6.85%
  Population Mitotic Cells (%): 79.07% and 86.49%
  Population Normal (%): 100%
  Population Pyknosed Nuclei (%): 22.75% and 19.37%
  Population Tubulin-Different-Phenotype (%): 14.88% and 28.08%
  Total Cell Count: 189 and 191
[2]
  Population Fragmented Nuclei (%): 9.25% and 6.27%
  Population Healthy Nuclei (%): 60.69% and 61.18%
  Population Hoechst High Intensity Objects (%): 0%
  Population Membrane Permeable-Phenotype (%): 5.71% and 3.85%
  Population Mitochondria Different-Phenotype (%): 15.24% and 15.38%
  Population Mitotic Cells (%): 94.23% and 67.47%
  Population Normal (%): 100%
  Population Pyknosed Nuclei (%): 30.06% and 32.55%
  Population Tubulin-Different-Phenotype (%): 25.71% and 55.13%
  Total Cell Count: 173 and 255
[3]
  Population Apoptotic (%): 7.89% and 13.64%
  Population Fragmented Nuclei (%): 8.84% and 7.04%
  Population Healthy Nuclei (%): 73.49% and 81.91%
  Population Hoechst High Intensity Objects (%): 0%
  Population Membrane Permeable-Phenotype (%): 4.43% and 3.07%
  Population Mitochondria Different-Phenotype (%): 6.33% and 6.13%
  Population Mitotic Cells (%): 92.11% and 86.36%
  Population Normal (%): 100%
  Population Pyknosed Nuclei (%): 17.67% and 11.06%
  Population Tubulin-Different-Phenotype (%): 16.46% and 28.22%
  Total Cell Count: 215 and 199
[4]
  Population Apoptotic (%): 11.9% and 25.45%
  Population Fragmented Nuclei (%): 8.42% and 3.61%
  Population Healthy Nuclei (%): 69.47% and 76.53%
  Population Hoechst High Intensity Objects (%): 0%
  Population Membrane Permeable-Phenotype (%): 3.79% and 5.66%
  Population Mitochondria Different-Phenotype (%): 9.85% and 15.57%
  Population Mitotic Cells (%): 88.1% and 74.55%
  Population Normal (%): 100%
  Population Pyknosed Nuclei (%): 22.11% and 19.86%
  Population Tubulin-Different-Phenotype (%): 34.85% and 63.21%
  Total Cell Count: 190 and 277
[5]
  Population Apoptotic (%): 25% and 33.33%
  Population Fragmented Nuclei (%): 8.44% and 10.78%
  Population Healthy Nuclei (%): 86.5% and 83.33%
  Population Hoechst High Intensity Objects (%): 0%
  Population Membrane Permeable-Phenotype (%): 1.46% and 7.06%
  Population Mitotic Cells (%): 75% and 66.67%
  Population Normal (%): 100%
  Population Pyknosed Nuclei (%): 5.06% and 5.88%
  Total Cell Count: 237 and 204
[6]
  Population Apoptotic (%): 25% and 50%
  Population Healthy Nuclei (%): 74.48% and 87.96%
  Population Hoechst High Intensity Objects (%): 0%
  Population Membrane Permeable-Phenotype (%): 0.56% and 9.13%
  Population Mitochondria Different-Phenotype (%): 10.11% and 9.51%
  Population Mitotic Cells (%): 75% and 50%
  Population Normal (%): 100%
  Population Pyknosed Nuclei (%): 8.37% and 7.36%
  Population Tubulin-Different-Phenotype (%): 19.1% and 53.99%
  Total Cell Count: 239 and 299

Source: ChEMBL document CHEMBL5724801, “EUbOPEN Chemogenomics Library - Multiplex” (2024)
